Activity calls are given as the source filed them.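 The calls were made as follows, unless noted: active = inhibition of the reporter signal at or above 50%; inactive = inhibition below 50%.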
Columns and labels:
[1] = inhibitors of TNFa-induced NFkB p65 translocation, primary screen, imaging, HUVEC, MLSMR starter and 10KST1 sets (AID 438;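 active = inhibition above 20% together with a positive visual image hit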;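 also: compound added about 3h40 before a 20 min TNFalpha stimulation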;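 as to inhibition: signal is the nuclear over cytoplasmic p65 intensity ratio per well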); details: HUVEC TNFa-induced p65 nuclear translocation; cell count: measured here: nuclei count (cytotoxicity indicator), at 2.08 µM; inhibition: at 2 µM, stronger effect = higher value, 0% TNFa-plus-vehicle, 100% no-TNFa wells
[2] = inhibitors of mutant huntingtin aggregation, primary screen, imaging, exon1htt(103Q)mCFP cells, high-content imaging (AID 483;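 active = visual image review flags a hit and inhibition of aggregation exceeds 20%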;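 also: compound exposure lasted 3 days before fixation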;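 as to nuclei count: percent of the per-plate median nuclei count of sample wells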); details: exon1htt(103Q)mCFP cell line, aggregate imaging, at 2 µM; inhibition of aggregation: stronger effect = higher value; nuclei count: measured here: cell count, toxicity
[3] = inhibitors of E-selectin induction by TNFa, primary screen, imaging, HUVEC, immunofluorescence, MLSMR starter and 10KST1 sets (AID 487;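 active = visually confirmed hit in the image check and inhibition above 20%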;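 as to inhibition: signal is fraction of cell area covered by stained E-selectin grains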;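 as to nuclei count: 100% = median nuclei count of all wells on the same plate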); details: HUVEC TNFalpha-induced E-selectin immunofluorescence imaging, at 2 µM; inhibition: stronger effect = higher value; nuclei count: measured here: cell number, toxicity
[4] = molecular target: Voltage-gated potassium channel subunit beta-2 (Rattus norvegicus) (UniProt P62483); test: KvBeta enzyme negative modulators, primary screen, biochemical, NADPH fluorescence (AID 622;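 active = fluorescence slope higher than the sample average by over 3 SD, cut at about -0.22 in these data, passing the limit was not always enough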;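 also: slope of raw intensity against log time taken from 70 to 1610 s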); details: recombinant KvBeta, 4-cyanobenzaldehyde reduction, at 10 µM, stronger effect = higher value
[5] = molecular target: Voltage-gated potassium channel subunit beta-2 (Rattus norvegicus) (UniProt P62483); test: KvBeta positive modulators, primary screen, biochemical, NADPH fluorescence (AID 623;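 active = NADPH fluorescence slope more negative than the mean of all samples by about 3 SD, 99.7% confidence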;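 also: fluorescence intensity change per second fitted from 20 to 320 s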); details: Recombinant KvBeta, NADPH fluorescence decrease slope, 10 min; at 10 µM; stronger effect = lower value
[6] = molecular target: Alpha-2C adrenergic receptor (Homo sapiens) (UniProt P18825); test: modulators of alpha2C/GIRK thallium flux, primary screen, cell-based, HEK293 alpha2C/GIRK1/2 (AID 624;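 active = fluorescence slope after compound addition differing from the mean of all screened samples at 99.7% confidence, in either direction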;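 also: slope of fluorescence ratio to pre-addition baseline per second over 15 to 24 s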); details: thallium flux BTC fluorescence, at 10 µM, actives lie on both sides
[7] = inhibitors of larval lipid processing in zebrafish, primary screen, whole organism, PED6 fluorescence, gall bladder and intestine (AID 686;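 active = a full or partial loss of lipid-probe fluorescence in the fish gall bladder, intestine or both, judged by eye; inactive = no fluorescence loss, or compound toxic to the fish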;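 also: larvae 5 to 7 days old with five fish per well; signal comes from phospholipase A2 cleavage of quenched PED6 carried via bile; overnight exposure to compound and PED6 before scoring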); details: Zebrafish larvae PED6 lipid processing, fluorescence scoring; screened at 20 µM (by protocol)
In short: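 Doses: 20 µM single dose. Test system: live zebrafish larvae aged 5-7 days, whole organism. Quantity: five larvae per well. Measured by: By-eye fluorescence microscopy. Reagent: ingested quenched lipid PED6 at 100 nM. Read-out: visual per-well fluorescence inhibition score. Times: overnight exposure of larvae to compound plus PED6.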

[8] = inhibitors of Sendai virus-induced IRF3 signaling, primary screen, TLR/RLR signaling modifier project, cell-based, Sendai virus stimulus, luciferase, 10K MLSCN set (AID 602276;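 active = inhibition at or above 50% at 10 µM; inactive = inhibition below 50%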;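 also: firefly luciferase from ISG56 promoter only with Renilla not read in this screen; 0% = Sendai virus plus DMSO and 100% = medium plus DMSO without virus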); details: HEK293 RL24 IRF3 luciferase reporter, at 10 µM, stronger effect = higher value
[9] = inhibitors of poly I:C-induced TLR3 signaling, primary screen, cell-based, poly I:C stimulus, luciferase, 10K MLSCN set (AID 602277); details: HEK293-TLR3 RL24 IRF3 luciferase reporter, at 10 µM, stronger effect = higher value

Alpha-2C adrenergic receptor (Homo sapiens), sequence (P18825 whole entry, looked up): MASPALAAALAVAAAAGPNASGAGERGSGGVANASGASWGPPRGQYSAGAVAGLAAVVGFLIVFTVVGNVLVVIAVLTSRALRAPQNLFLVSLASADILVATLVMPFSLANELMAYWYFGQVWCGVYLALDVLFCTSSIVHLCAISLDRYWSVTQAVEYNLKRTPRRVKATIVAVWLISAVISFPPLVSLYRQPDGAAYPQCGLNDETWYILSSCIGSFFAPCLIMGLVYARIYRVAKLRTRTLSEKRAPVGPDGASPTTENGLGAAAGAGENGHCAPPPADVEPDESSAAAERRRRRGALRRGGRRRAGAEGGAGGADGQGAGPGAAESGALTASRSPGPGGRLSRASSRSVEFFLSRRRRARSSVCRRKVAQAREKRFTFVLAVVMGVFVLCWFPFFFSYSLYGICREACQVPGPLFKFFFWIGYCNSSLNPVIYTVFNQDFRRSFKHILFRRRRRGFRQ
Voltage-gated potassium channel subunit beta-2 (Rattus norvegicus), sequence (P62483 whole entry, looked up): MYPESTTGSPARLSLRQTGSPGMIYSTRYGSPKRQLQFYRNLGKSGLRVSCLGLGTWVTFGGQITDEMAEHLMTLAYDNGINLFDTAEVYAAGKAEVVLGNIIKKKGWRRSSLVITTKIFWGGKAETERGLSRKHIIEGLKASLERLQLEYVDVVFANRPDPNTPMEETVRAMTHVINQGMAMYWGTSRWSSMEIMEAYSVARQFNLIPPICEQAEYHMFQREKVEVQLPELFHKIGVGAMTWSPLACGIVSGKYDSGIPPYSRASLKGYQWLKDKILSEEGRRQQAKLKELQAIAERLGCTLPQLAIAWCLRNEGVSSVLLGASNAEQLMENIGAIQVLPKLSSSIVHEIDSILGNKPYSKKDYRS

| SMILES | cell count [1] | inhibition [1] | inhibition of aggregation [2] | nuclei count [2] [%] | inhibition [3] | nuclei count [3] [%] | fluorescence slope [4] | NADPH fluorescence slope [5] | slope [6] | outcome [7] | inhibition [8] | inhibition [9] |
| --- | --- | --- | --- | --- | --- | --- | --- | --- | --- | --- | --- | --- |
| N#CCC(=O)Nc1ncn(Cc2ccccc2Cl)n1 | 273 | -2.5% (inactive) | -6% (inactive) | 87.3 | -51.5% (inactive) | 105 | -0.456 (inactive) | 1.5e-06 (inactive) | 0.00405 (inactive) | inactive | -5.79% (inactive) | 4.42% (inactive) |
| COc1ccccc1CC(=O)NCC1CCCO1 (centres undefined) | 346 | -15.9% (inactive) | 8.9% (inactive) | 107 | -2.8% (inactive) | 130 | -0.329 (inactive) | -4.4e-05 (inactive) | 0.00554 (inactive) | inactive | 11.5% (inactive) | 17.7% (inactive) |
| O=C(O)c1ccc(NC(=O)c2cccs2)cc1 | 464 | 1.2% (inactive) | 6.1% (inactive) | 89.3 | -75.3% (inactive) | 117 | -0.362 (inactive) | -2.7e-05 (inactive) | 0.00441 (inactive) | inactive | 9.12% (inactive) | 13.8% (inactive) |
| CN/C=C1\C(=O)C(C)(C)Oc2ccc3ccc(=O)oc3c21 | 544 | -12.4% (inactive) | -24.8% (inactive) | 101 | -38.4% (inactive) | 129 | -0.384 (inactive) | -2.1e-05 (inactive) | 0.00506 (inactive) | inactive | 8.59% (inactive) | 8.49% (inactive) |
| CSCCC(NC(=O)CCN1C(=O)c2ccccc2C1=O)C(=O)O (centres undefined) | 366 | 1.8% (inactive) | -10.9% (inactive) | 99.7 | -76.8% (inactive) | 110 | -0.411 (inactive) | 2e-07 (inactive) | 0.00495 (inactive) | inactive | 15.7% (inactive) | 19.3% (inactive) |
| COc1ccc(-n2ncc3c(NCc4cccs4)ncnc32)cc1 | 424 | 3.9% (inactive) | -20.1% (inactive) | 98.4 | -94.5% (inactive) | 106 | -0.36 (inactive) | -2e-06 (inactive) | 0.00593 (inactive) | inactive | -24.5% (inactive) | -70.4% (inactive) |
| COc1cccc(C2C(C(=O)c3cccs3)=C(O)C(=O)N2CCCn2ccnc2)c1OC (centres undefined) | 406 | -2% (inactive) | 12.6% (inactive) | 96.7 | -168% (inactive) | 106 | -0.341 (inactive) | -6.6e-05 (inactive) | 0.0053 (inactive) | inactive | 8.13% (inactive) | 7.94% (inactive) |
| COc1ccc(OC)c(NC(=O)CS(=O)(=O)c2ccccc2)c1 | 410 | -0.6% (inactive) | -1.6% (inactive) | 107 | -66.5% (inactive) | 121 | -0.438 (inactive) | 1.3e-05 (inactive) | 0.00539 (inactive) | inactive | -3.16% (inactive) | 6.62% (inactive) |
| Cn1c(CN2CCCCC2)nc2cc(NC(=O)c3ccccc3)ccc21 | 435 | -0.8% (inactive) | 3.4% (inactive) | 85.3 | 2.3% (inactive) | 92.4 | -0.438 (inactive) | -9.5e-07 (inactive) | 0.00451 (inactive) | inactive | -17.4% (inactive) | 98.6% (active) |
| COc1cc(CO)cc(-c2cc(CO)cc(OC)c2OC)c1OC | 547 | 3.5% (inactive) | 19.5% (inactive) | 76.2 | 49.8% (inactive) | 60.6 | -0.367 (inactive) | -5.9e-05 (inactive) | 0.00523 (inactive) | inactive | 11.3% (inactive) | 15.6% (inactive) |
| Cc1cccc(-n2ncc3c(NCc4cccs4)ncnc32)c1 | 667 | 6.7% (inactive) | 0.1% (inactive) | 99.5 | -119% (inactive) | 108 | -0.458 (inactive) | -2.6e-05 (inactive) | 0.00473 (inactive) | inactive | -36.3% (inactive) | -95% (inactive) |
| CCC1CCCCN1CCCNC(=O)c1ccc(CS(=O)(=O)Cc2ccccc2F)o1 (centres undefined) | 618 | -20.5% (inactive) | 7.5% (inactive) | 94.4 | -64.6% (inactive) | 91 | -0.416 (inactive) | -5.4e-05 (inactive) | 0.00482 (inactive) | inactive | 6.88% (inactive) | 20.5% (inactive) |
| O=C(CCn1[nH]c(=O)c2ccccc2c1=O)NCCO | 588 | -6.5% (inactive) | 0.4% (inactive) | 97.8 | -35.4% (inactive) | 71.1 | -0.361 (inactive) | -5.6e-05 (inactive) | 0.00681 (inactive) | inactive | 1.06% (inactive) | -8.68% (inactive) |
| CN(C)c1ccc(C2C3=C(CCCC3=O)OC3=C2C(=O)CCC3)cc1 | 571 | -6.3% (inactive) | 8.9% (inactive) | 112 | -20.9% (inactive) | 110 | -0.37 (inactive) | -5.2e-05 (inactive) | 0.00729 (inactive) | inactive | 14.3% (inactive) | 17% (inactive) |
| COc1ccc(C(=O)CSc2nnc(-c3ccc(C)cc3)o2)cc1 | 419 | 11.2% (inactive) | -14.9% (inactive) | 109 | -69.4% (inactive) | 112 | -0.371 (inactive) | -1.3e-05 (inactive) | 0.00862 (inactive) | inactive | -16.3% (inactive) | -18.5% (inactive) |
| Brc1ccc2ncnc(Nc3ccc(N4CCOCC4)cc3)c2c1 | 534 | -13.2% (inactive) | 8.9% (inactive) | 106 | 29.5% (inactive) | 84.4 | -0.375 (inactive) | -5.5e-05 (inactive) | 0.00328 (inactive) | inactive | 16.4% (inactive) | 1.52% (inactive) |
| COC(=O)c1[nH]c2ccc(C)cc2c1NC(=O)CN1CCN(C(=O)c2ccccc2)CC1 | 330 | -4% (inactive) | 3% (inactive) | 99.5 | -26.1% (inactive) | 102 | -0.306 (inactive) | -3.3e-05 (inactive) | 0.00437 (inactive) | inactive | 18.9% (inactive) | 14.6% (inactive) |
| Cn1c(C(=O)OC(C(=O)NC2CCCC2)c2cccnc2)cc2sccc21 (centres undefined) | 495 | 4% (inactive) | 9.5% (inactive) | 100 | -76.7% (inactive) | 102 | -0.437 (inactive) | -5.4e-05 (inactive) | 0.00446 (inactive) | active; weak signal in gallbladder and intestine | 18.1% (inactive) | 15.4% (inactive) |
| CCOC(=O)n1c(=O)oc2cc(S(=O)(=O)N3CCCCC3)ccc21 | 419 | 14.8% (inactive) | -1% (inactive) | 103 | 35.2% (inactive) | 81.5 | -0.294 (inactive) | -1.1e-05 (inactive) | 0.00583 (inactive) | inactive | 8.09% (inactive) | 16.3% (inactive) |
| CCN(CC)S(=O)(=O)c1ccc(NC(=O)c2cccc3c2C(=O)N(CCOC)C3)cc1 | 778 | -3.6% (inactive) | 5.3% (inactive) | 93.3 | -84.2% (inactive) | 129 | -0.244 (inactive) | -2.6e-05 (inactive) | 0.00636 (inactive) | inactive | 10.3% (inactive) | 26.3% (inactive) |
| CCOC(=O)C1CCCN(C(=O)Cc2ccc(OC)c(OC)c2)C1 (centres undefined) | 705 | 2.6% (inactive) | 2.1% (inactive) | 100 | -124% (inactive) | 104 | -0.443 (inactive) | -4.9e-05 (inactive) | 0.00479 (inactive) | inactive | 18.6% (inactive) | 17.7% (inactive) |
| c1ccc(-c2nnc(SCc3nc4ccccc4[nH]3)o2)cc1 | 285 | 8.2% (inactive) | -3.4% (inactive) | 94.1 | 34.3% (inactive) | 87.8 | -0.304 (inactive) | -1.4e-05 (inactive) | 0.00613 (inactive) | inactive | 12.6% (inactive) | -7.21% (inactive) |
| Cc1ccc2c(C(=O)CN3CCSCC3)c(C)[nH]c2c1 | 634 | 4.8% (inactive) | -7.9% (inactive) | 106 | 2.2% (inactive) | 104 | -0.386 (inactive) | -8.2e-05 (inactive) | 0.00551 (inactive) | inactive | -12.6% (inactive) | -12.9% (inactive) |
| COC(=O)c1c(NC(=O)CCc2ccc(C)o2)sc(C)c1C | 568 | 6.6% (inactive) | 7.9% (inactive) | 79.4 | -69.4% (inactive) | 91 | -0.294 (inactive) | -1.6e-05 (inactive) | 0.00498 (inactive) | inactive | 15.7% (inactive) | 31.1% (inactive) |
| O=C(NC1CCCCCC1)c1cc(S(=O)(=O)N2CCC3(CC2)OCCO3)ccc1F | 503 | -21.4% (inactive) | -53.3% (inactive) | 72.9 | -16.2% (inactive) | 83.7 | -0.36 (inactive) | 9e-06 (inactive) | 0.00552 (inactive) | inactive | -15.5% (inactive) | -37.6% (inactive) |
| O=C(O)c1ccc(C2SCC(=O)N2Cc2ccccc2)cc1 (centres undefined) | 323 | -0.4% (inactive) | 15.9% (inactive) | 57.9 | 7.3% (inactive) | 101 | -0.382 (inactive) | 1.2e-05 (inactive) | 0.00611 (inactive) | inactive | -6.17% (inactive) | 0.315% (inactive) |
| COCCNC(=O)C(c1ccc(C)o1)N(C(=O)c1snc(C(N)=O)c1N)c1ccc(C)cc1 (centres undefined) | 498 | -3.6% (inactive) | 19.7% (inactive) | 94 | 73.6% (inactive) | 65.5 | -0.378 (inactive) | -5.3e-05 (inactive) | 0.00521 (inactive) | inactive | 12.5% (inactive) | 7.41% (inactive) |
